In the library only some 2.3% were active in any assay of this set; here they are far more common.
HIV Env fusion: inhibitors of HIV-1 Env-driven cell-cell fusion, primary screen, HeLa-JRFL effector, CEM21 target cells, luciferase. 360,000 compounds, 1.1% hits. inhibition, % at 12.3 µM;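 active = mean replicate inhibition score of at least 50 and every replicate individually at or above 50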;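 also: 0% = plate neutral controls and 100% = maraviroc near 300 nM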
PGC1a acetyl inh: inhibitors of PGC1a acetylation signal, primary screen, cell-based, U2OS, AlphaScreen, inhibitor mode; AlphaScreen anti-acetyl-lysine; with virally co-expressed GCN5 acetyltransferase; inhibition, % at 15.6 µM; AID 651687, 2012; 350,000 compounds, 0.17% hits;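 active = every replicate shows inhibition of at least 40%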;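 also: 0% = neutral control wells and 100% = positive control wells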
EWS-Fli inh: EWS/Fli-driven NR0B1 reporter inhibitors, primary screen, A673 cells, NR0B1 luciferase, luminescence, MLPCN library; viability-normalised; inhibition, % at 12.6 µM; 350,000 compounds, 0.67% hits;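 active = mean inhibition of at least 50% after viability correction, with every replicate also passing that limit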;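 also: firefly luciferase signal divided by Alamar Blue viability fluorescence both relative to DMSO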
CFTR F508del cor: F508del CFTR correction, initial screen, CFBE line, single point. CFBE cells, YFP halide quenching; stimulated with forskolin plus potentiator P3; % fluorescence drop versus neutral controls. 350,000 compounds, 0.36% hits. activity (quench increase), % at 7.58 µM;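 active = mean added fluorescence quench of at least 8% versus neutral control, with both replicates also reaching 8%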;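 also: cells transiently co-express mutant CFTR-F508del with the halide-sensitive YFP; corrector assay measuring rescue of mutant channel to the surface after 24 h compound exposure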
PAX8 reporter: inhibitors of PAX8-driven TPO luciferase reporter, primary screen, RMG-I cells, single concentration; SteadyGlo, 24 h; 360,000 compounds, 1.2% hits; inhibition, % at 12.6 µM;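 active = mean replicate inhibition at least 60% with every replicate also reaching 60%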;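 also: luciferase light reporting Pax8 driven TPO promoter activity; plate controls were median of neutral control wells for no effect and mitoxantrone controls for full effect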
FN deposition inh: inhibitors of fibronectin matrix deposition, primary screen, AH1F cells, Alexa488-fibronectin fluorescence, plate reader | AH1F fibroblasts, overnight | inhibition, % at 12.6 µM | 350,000 compounds, 0.086% hits;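 active = mean inhibition across replicates of 30% or more, regardless of how many single replicates reach that level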;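 also: positive control wells lacked labelled fibronectin entirely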
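material = AH1F fibroblast monolayer depositing Alexa488-labelled fibronectin into matrix | amount = 10000 AH1F cells/well | buffer or medium = DMEM plus 2% serum, read in PBS | incubation = 1 h cell adhesion before compound, then overnight fibronectin incubation | detection = fluorescence at 485 nm excitation, 525 nm emission | evaluation = percent inhibition as loss of matrix-bound fibronectin fluorescence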
* hit, by the source's call; u = inconclusive; x = no result given; + = active, no number; ! = a repeat was not active; [ ] = dose if it differs, or a comment.

SMILES	HIV Env fusion	PGC1a acetyl inh	EWS-Fli inh	CFTR F508del cor	PAX8 reporter	FN deposition inh
Cc1cc(C)c2nc(C)cc(N/N=C/c3ccc(O)cc3)c2c1	-118	x	67*	-13	94*	10
C[C@H](CO)N1C[C@H](C)[C@@H](CN(C)Cc2ccccc2)OCCCC[C@H](C)Oc2ccc(NC(=O)Nc3ccc(C(F)(F)F)cc3)cc2C1=O	9[16.7 µM]	-10	10	5	95*	2
CC1=NN(c2nc(-c3ccc(C)cc3)cs2)C(=O)C1N=Nc1ccc2ccccc2c1 (stereo not drawn)	x	3	x	x	x	x
O=C(C(=O)N1CCC(CNS(=O)(=O)c2ccccc2OC(F)(F)F)CC1)c1cc2ccccc2o1	-24	x	8	-2	38	8
CC(C)c1ccc(-n2nnnc2SCC(=O)NC2CC2)cc1	64*	-1	-10	-4	-3	4
FC(F)(F)c1cc(-c2ccccc2)nc(NCc2cccnc2)n1	-70	-20	x	x	x	+
CC(=O)N1C[C@H]2[C@@H](c3ccccc31)[C@H](CO)N2C(=O)CC1CC1	x	-31	1	0	-1	x
C#CCN(C)CCCOc1ccc(Cl)cc1Cl	-20	4	-26	8.9*	-13	0
Cc1sc(NC(=O)c2ccco2)c(C(c2cccnc2)N2CCC(C)CC2)c1C (stereo not drawn)	62*	16	x	x	13	-3
COc1cccc(Nc2nc(C(N)COCc3ccccc3)cs2)n1 (stereo not drawn)	u	3	17	4	23	-3
Cc1nc2cc(-c3ccc(Cl)cc3)nn2c(C)c1CCC(=O)NCc1ccco1	2	-8	57*	-1	-15	-3
COc1cccc(-c2ccc3c(c2)[C@@H]2[C@@H](CCN2S(=O)(=O)c2ccccc2OC)[C@@H](CO)N3)c1	x	-1	-6	-1	-13	-14
O=C1[C@@H](Cc2ccc(F)cc2)CCn2cc(nn2)COC[C@H]2CCCN12	x	x	x	x	x	-11
COc1ccc2c(c1)CC[C@@H]1[C@@H]2CC[C@]2(C)[C@@H](C(C)=O)C[C@@H]12	-1	3	-19	0	-15	3
CC(C)(C)c1ccc(C(=O)Nc2ccccc2Cl)cc1	-117	x	-51	1	-111	3
CC(C)NC(=O)Nc1ccc2c(c1)C(=O)N([C@H](C)CO)C[C@@H](C)[C@H](CN(C)C(=O)c1ccncc1)OCCCC[C@H](C)O2	12[16.7 µM]	7	x	2	-9	0
CCC/C(=C1/c2ccccc2C(=O)N1c1ccccc1)c1ccc2c(c1)OCCO2	-56	4	62*	4	36	4
COc1ccc(C#Cc2ccc3c(c2)O[C@@H](CN(C)C(=O)c2ccccn2)[C@H](C)CN([C@@H](C)CO)S3(=O)=O)cc1	19[16.7 µM]	0	3	2	65*	x
CCN(CC)CCC(=O)N1C/C(=C/c2ccccc2)C(=O)/C(=C\c2ccccc2)C1	x	x	82*	-8	-13	21
Cc1ccc(Cn2ccsc2=NC(=O)CCl)cc1	u	13	14	-3	114*	-4
COc1ccc(NC(=O)N(C)C[C@H]2Oc3ccc(NC(=O)CCN4CCOCC4)cc3CC(=O)N([C@H](C)CO)C[C@@H]2C)cc1	x	0	-8	-1	-19	x
CCOc1ccc(-c2cc(C(=O)N3CCN(c4ccccn4)CC3)c3ccccc3n2)cc1	x	14	-7	12*	x	x
Nc1nonc1C(=O)NCCNCc1c(OCc2ccccc2F)ccc2ccccc12	103*	-19	x	x	x	x
CSCC(=O)N1CCCC(CO)(Cc2ccccc2C)C1 (stereo not drawn)	4	109*	2	-2	17	x
C[C@H]1CCCCO[C@@H](CN(C)C(=O)Nc2ccc(C(F)(F)F)cc2)[C@@H](C)CN([C@@H](C)CO)C(=O)c2cc(NC(=O)NC3CCCCC3)ccc2O1	19[16.7 µM]	10	12	-1	18	-7
SMILES	HIV Env fusion	PGC1a acetyl inh	EWS-Fli inh	CFTR F508del cor	PAX8 reporter	FN deposition inh
C/C(Cl)=C\Cn1c(O)c(N=NC(N)=S)c2ccccc21	22	-2	57*	0	3	-8
O=c1c2ccccc2sc2c(CO)ccc(NCCN3CCCCC3)c12	7	x	15	17*	47	-3
Cc1nc2ccccn2c1C(=O)NNS(=O)(=O)c1ccc(C(C)(C)C)cc1	72*	x	x	x	24	-12
COc1cc(OC)c2c(-c3cccc(-c4ccc(O)cc4)c3)cc(=O)oc2c1	-64	8	53*	0	41	15
O=[N+]([O-])c1nn(-c2ccccc2)n(O)c1=NCCc1ccccc1	x	10	x	x	x	x
C[C@H]1CCCCO[C@H](CN(C)Cc2ccccc2)[C@@H](C)CN([C@@H](C)CO)C(=O)c2cc(NC(=O)Cc3ccccc3)ccc2O1	13[16.7 µM]	-13	7	1	-29	1
Cc1ccccc1N1CN(Cc2ccco2)CNC1=S	x	x	-5	-1	61*	7
Fc1ccc2nc(C3CCN(Cc4nc(CC5CC5)no4)CC3)[nH]c2c1	12	-6	5	8.6*	-3	0
COc1cccc2c1C(=O)c1c(O)c3c(c(O)c1C2=O)C[C@](O)(C(C)=O)C[C@H]3O[C@@H]1C[C@@H](N)[C@@H](O)[C@@H](C)O1	-293	x	45	31*	112*	6
CC(Sc1nc2ccccc2c(=O)n1C)C(=O)Nc1ccc2c(c1)OCCO2 (stereo not drawn)	x	-3	12	25*	12	4
C[C@H](CO)N1C[C@H](C)[C@H](CN(C)S(=O)(=O)c2ccc(Cl)cc2)Oc2ccc(NS(=O)(=O)c3ccc(Cl)cc3)cc2CC1=O	40[16.7 µM]	5	-6	-1	8	x
CCN(CC)S(=O)(=O)c1ccc(Oc2ccc(S(=O)(=O)N(CC)CC)cc2)cc1	62*	x	x	x	x	-4
